CHRM4 agonist: agonists of human muscarinic M4 receptor (CHRM4); P08173; CHO-K1 hM4/Gqi5, Fluo-8 calcium fluorescence; vehicle 0%, full acetylcholine response 100%; activation, % at 3 µM; hit rate 0.14% among 360,000; AID 624127;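 active means activation above the run mean over all test wells plus 3 SD, cut at about 32% in these data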;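 further: peak over basal fluorescence ratio per well then scaled between controls; 0% = DMSO wells and 100% = acetylcholine at EC100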
M4 PAM: potentiates acetylcholine response at human M4 receptor; P08173; CHO-K1 hM4/Gqi5, Fluo-8 calcium fluorescence, ACh EC20; 0% = ACh EC20, 100% = maximal ACh; activation, % at 3 µM; hit rate 0.4% among 360,000; AID 624126;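 active means activation above its plate's cutoff, the mean activation of sample wells plus 3 SD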
M5 antag: blocks acetylcholine activation of human M5 receptor; CHO-hM5 cells, Fluo-8 calcium fluorescence, ACh EC80; P08912; hit rate 0.59% among 360,000; inhibition, % at 3 µM; AID 624040;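 active means inhibition above a per-plate cutoff, the mean of that plate's test compounds plus 3 SD, cut at about 27% in these data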;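 further: 0% = acetylcholine EC80 with DMSO and 100% = DMSO without agonist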
Target sequence (P08912 whole entry, looked up): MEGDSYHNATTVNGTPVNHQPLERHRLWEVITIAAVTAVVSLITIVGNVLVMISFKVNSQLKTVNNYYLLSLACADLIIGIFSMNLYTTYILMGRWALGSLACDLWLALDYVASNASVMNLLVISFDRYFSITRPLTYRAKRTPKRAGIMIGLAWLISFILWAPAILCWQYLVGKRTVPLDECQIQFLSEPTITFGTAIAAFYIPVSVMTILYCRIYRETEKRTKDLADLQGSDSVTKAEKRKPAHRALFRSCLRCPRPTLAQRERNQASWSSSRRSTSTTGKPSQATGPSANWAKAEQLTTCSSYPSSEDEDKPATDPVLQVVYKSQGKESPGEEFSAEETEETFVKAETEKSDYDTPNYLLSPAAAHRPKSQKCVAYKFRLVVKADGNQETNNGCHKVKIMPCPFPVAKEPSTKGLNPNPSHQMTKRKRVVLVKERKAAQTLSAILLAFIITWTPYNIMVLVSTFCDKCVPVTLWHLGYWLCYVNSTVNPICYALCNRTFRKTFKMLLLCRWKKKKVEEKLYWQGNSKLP
CHRM5 PAM: CHRM5 positive allosteric modulation; P08912; CHO-K1 hM5, Fluo-8 calcium, ACh EC20 PAM; 0% = ACh EC20, 100% = ACh EC100; activation, % at 3 µM; hit rate 0.3% among 360,000;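 active means activation above the run cutoff, the mean activation of all test compounds plus 3 SD, cut at about 18% in these data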
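Test system: CHO-K1 hM5 cells / Doses: single-point, 3 µM nominal / Times: Post-acetylcholine fluorescence recording 140 s / Technique: Fluo-8 calcium fluorescence / Measure: Max/basal fluorescence ratio as % of EC20–EC100 ACh window / Benchmarks: low control EC20 acetylcholine (0%), high control EC100 acetylcholine (100%) / Replicates: one well per compound, no replicates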
CHRM4 antagonist: antagonists of human muscarinic M4 receptor (CHRM4); inhibition, % at 3 µM; P08173; hit rate 0.73% among 360,000; CHO-hM4 cells, ACh EC80, Fluo-8 calcium fluorescence;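 active means inhibition above its plate's cutoff, the mean inhibition of sample wells plus 3 SD, cut at about 27% in these data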;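 further: 0% = acetylcholine EC80 with DMSO and 100% = DMSO without agonist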
M5 ag: CHRM5 agonism in calcium assay | P08912 | activation, % at 3 µM | CHO-K1 hM5 cells, Fluo-8 calcium fluorescence; 0% DMSO wells, 100% maximal acetylcholine response | hit rate 0.19% among 360,000;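 active means activation above the run's mean over test compounds plus 3 SD, cut at about 23% in these data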;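 further: signal is peak over basal fluorescence ratio across the kinetic read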
* hit, by the source's call. Most compounds without a hit are left out; they make up all but 1.8% or so of the library.

`CC(=O)C1=C(C)NC(SCC(=O)c2ccc(F)cc2)=C(C#N)C1c1ccco1` (stereo not drawn) gave CHRM4 agonist 12, M4 PAM 18*, M5 antag 8, CHRM5 PAM -6, CHRM4 antagonist -3 and M5 ag 0.
CCCCCCCCCCCCN1[C@@H](CC(=O)OC)c2cc(F)ccc2S1(=O)=O was read as CHRM4 agonist 2, M4 PAM 30*, M5 antag 7, CHRM5 PAM -4, CHRM4 antagonist -5 and M5 ag -1.
O=C1NC(=S)NC1=Cc1ccccc1O was read as CHRM4 agonist 134*, M4 PAM -20, M5 antag 31*, CHRM5 PAM -27, CHRM4 antagonist 13 and M5 ag 110*.
For CC(C)N(Cc1nccn1C)C(=O)c1cc(COc2ccc(F)cc2Cl)on1 the results were CHRM4 agonist 4, M4 PAM -7, M5 antag 31*, CHRM5 PAM -9, CHRM4 antagonist 0 and M5 ag -5.
Screening Cc1nc2ccccn2c1-c1csc(Nc2cccc(O)c2)n1 returned CHRM4 agonist 13, M4 PAM -11, M5 antag 6, CHRM5 PAM -14, CHRM4 antagonist -2 and M5 ag 3.
For O=C(COC(=O)C1CCC1)Nc1ccc(OC(F)F)cc1 the results were CHRM4 agonist 1, M4 PAM -4, M5 antag 0, CHRM5 PAM 1, CHRM4 antagonist 0 and M5 ag -5.
For O=C(CSc1nnnn1-c1cccc(F)c1)NC1CCCCC1 the results were CHRM4 agonist 2, M4 PAM 8, M5 antag 10, CHRM5 PAM 0, CHRM4 antagonist -22 and M5 ag -1.
For Cc1ccc(-c2ccc(=O)n(CC(=O)NCCN(CC(C)C)CC(C)C)n2)cc1 the results were CHRM4 agonist 0, M4 PAM -3, M5 antag 13, CHRM5 PAM 24*, CHRM4 antagonist -6 and M5 ag 4.
For COc1ccc(OC)c(NC(=O)c2sc3ncnc(N4CCN(c5ccccn5)CC4)c3c2C)c1 the results were CHRM4 agonist 1, M4 PAM 19*, M5 antag -1, CHRM5 PAM 4, CHRM4 antagonist -22 and M5 ag -2.
Screening CCOC(=O)c1c(C)nc2sc3c(=O)n(-c4ccc(C)cc4)cnc3c2c1-c1ccc(OC)cc1 returned CHRM4 agonist 0, M4 PAM -3, M5 antag 4, CHRM5 PAM -6, CHRM4 antagonist 4 and M5 ag 2.
Screening CCC(C)NC(=O)C1c2ccccc2C(=O)N1Cc1ccc(OC)cc1OC (stereo not drawn) returned CHRM4 agonist 1, M4 PAM 1, M5 antag -9, CHRM5 PAM 3, CHRM4 antagonist -3 and M5 ag 2.
`Cn1ncc(Br)c1NC(=O)Nc1ccc(OC(F)(F)F)cc1` gave CHRM4 agonist 14, M4 PAM -20, M5 antag 27*, CHRM5 PAM -21, CHRM4 antagonist -6 and M5 ag 4.
`CC(=O)NCCC(=O)Nc1cc(S(=O)(=O)N2CCOCC2)ccc1Oc1ccccc1` gave CHRM4 agonist 1, M4 PAM 2, M5 antag -1, CHRM5 PAM 6, CHRM4 antagonist -10 and M5 ag -3.
For O=C(OCCCN1CCCC1)C1(c2ccccc2)CCCC1 the results were CHRM4 agonist 2, M4 PAM -31, M5 antag 39*, CHRM5 PAM -24, CHRM4 antagonist 63* and M5 ag -14.
For COC(=O)Cn1c(O)c(N=NC(=O)CNC(=O)c2ccc3c(c2)OCCO3)c2ccccc21 the results were CHRM4 agonist 3, M4 PAM 2, M5 antag -1, CHRM5 PAM 11, CHRM4 antagonist -1 and M5 ag -9.
Cc1ccnc(Nc2ccc(CCO)cc2)n1 was read as CHRM4 agonist 0, M4 PAM -2, M5 antag 0, CHRM5 PAM 5, CHRM4 antagonist 1 and M5 ag 2.
O=C(COC(=O)c1cc(=O)[nH]c2ccccc12)Nc1ccc(Cl)cn1 was read as CHRM4 agonist 1, M4 PAM 5, M5 antag 12, CHRM5 PAM 3, CHRM4 antagonist 0 and M5 ag 1.
Screening O=C(CCCCC(=O)NCc1cccs1)NCc1cccs1 returned CHRM4 agonist 0, M4 PAM -6, M5 antag 2, CHRM5 PAM 3, CHRM4 antagonist 9 and M5 ag -2.
Screening Cn1c(=O)c2c(ncn2CCOC(=O)C(C)(C)Oc2ccc(Cl)cc2)n(C)c1=O returned CHRM4 agonist 4, M4 PAM 3, M5 antag 15, CHRM5 PAM -1, CHRM4 antagonist -9 and M5 ag 1.
For Cc1ccc(C(C(=O)NC2CCCCC2)N2CCCC2)cc1 (stereo not drawn) the results were CHRM4 agonist 0, M4 PAM -10, M5 antag -2, CHRM5 PAM -13, CHRM4 antagonist 3 and M5 ag -11.
For COc1cc(N=Nc2ccc(Br)cc2)cc(C=O)c1O the results were CHRM4 agonist -1, M4 PAM 4, M5 antag -5, CHRM5 PAM 4, CHRM4 antagonist -9 and M5 ag 0.
`COC(=O)[C@H](Cc1ccccc1)NC(=O)NCCC1=CCCCC1` gave CHRM4 agonist 2, M4 PAM 0, M5 antag 63*, CHRM5 PAM -23, CHRM4 antagonist 14 and M5 ag -6.
`Cc1cn([C@@H](CCCCNC(=O)OC(C)(C)C)C(=O)NCCCCCCCCCCC(=O)N2CCN(C(=O)OC(C)(C)C)CC2)nn1` gave CHRM4 agonist 28, M4 PAM -16, M5 antag 19, CHRM5 PAM -40, CHRM4 antagonist 40* and M5 ag 0.
CCOC(=O)C1=NN(c2ccc(OC)cc2)C2C(=O)N(c3ccccc3OC)C(=O)C12 (stereo not drawn) was read as CHRM4 agonist 2, M4 PAM -11, M5 antag 4, CHRM5 PAM 1, CHRM4 antagonist 10 and M5 ag 6.
For CC(C)CNC(=O)NC1(C(F)(F)F)Oc2ccccc2O1 the results were CHRM4 agonist 4, M4 PAM -2, M5 antag 0, CHRM5 PAM 5, CHRM4 antagonist 1 and M5 ag 2.
CCN(CC)CCOC(=O)C1(c2ccccc2)CCCC1 was read as CHRM4 agonist 2, M4 PAM -35, M5 antag 99*, CHRM5 PAM -16, CHRM4 antagonist 98* and M5 ag -6.
COCCCNc1c2c3c(cccc3[nH]c1=O)C(=O)c1ccccc1-2 was read as CHRM4 agonist 305*, M4 PAM -18, M5 antag 41*, CHRM5 PAM -26, CHRM4 antagonist 53* and M5 ag 94*.
